ChEMBL document CHEMBL1126099, “Synthesis and biological characterization of alpha-(4-fluorophenyl)-4-(5-fluoro-2-pyrimidinyl)-1-piperazinebutanol and analogues as potential atypical antipsychotic agents” (J Med Chem, 1992)
Activity calls are given as the source filed them. No cut-off for these calls is given here.

How the values were obtained:
Rattus norvegicus [1] = experiment: Effective in vivo peroral dose against induction of catalepsy in rats; type: functional
Rattus norvegicus [2] = species on record: Rattus norvegicus; experiment: Inhibition of apomorphine-induced stereotypy in rats via peroral route; type: functional
[3] = biological target: T1, Adrenergic receptor alpha-1 (Rattus norvegicus, UniProt P15823+P23944+P43140); experiment: Inhibitory concentration against radioligand [3H]-WB- 4101 binding to rat cortical Alpha-1 adrenergic receptor; type: protein assay
T1 sequence (P15823 whole entry): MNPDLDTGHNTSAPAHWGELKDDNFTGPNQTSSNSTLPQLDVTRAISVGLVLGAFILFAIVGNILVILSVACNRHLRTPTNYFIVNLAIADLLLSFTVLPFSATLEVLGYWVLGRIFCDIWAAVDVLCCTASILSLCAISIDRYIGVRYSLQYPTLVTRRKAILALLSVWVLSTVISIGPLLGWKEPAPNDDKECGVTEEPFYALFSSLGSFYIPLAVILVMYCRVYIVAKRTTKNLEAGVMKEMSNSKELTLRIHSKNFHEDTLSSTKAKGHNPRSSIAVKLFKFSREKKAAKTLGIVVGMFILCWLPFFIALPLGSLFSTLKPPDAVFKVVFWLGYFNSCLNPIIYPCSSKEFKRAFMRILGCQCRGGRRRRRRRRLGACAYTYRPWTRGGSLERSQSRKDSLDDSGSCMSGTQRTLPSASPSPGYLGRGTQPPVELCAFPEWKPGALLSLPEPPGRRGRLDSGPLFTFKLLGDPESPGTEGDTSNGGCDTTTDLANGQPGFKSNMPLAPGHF
T1 sequence (P23944 whole entry): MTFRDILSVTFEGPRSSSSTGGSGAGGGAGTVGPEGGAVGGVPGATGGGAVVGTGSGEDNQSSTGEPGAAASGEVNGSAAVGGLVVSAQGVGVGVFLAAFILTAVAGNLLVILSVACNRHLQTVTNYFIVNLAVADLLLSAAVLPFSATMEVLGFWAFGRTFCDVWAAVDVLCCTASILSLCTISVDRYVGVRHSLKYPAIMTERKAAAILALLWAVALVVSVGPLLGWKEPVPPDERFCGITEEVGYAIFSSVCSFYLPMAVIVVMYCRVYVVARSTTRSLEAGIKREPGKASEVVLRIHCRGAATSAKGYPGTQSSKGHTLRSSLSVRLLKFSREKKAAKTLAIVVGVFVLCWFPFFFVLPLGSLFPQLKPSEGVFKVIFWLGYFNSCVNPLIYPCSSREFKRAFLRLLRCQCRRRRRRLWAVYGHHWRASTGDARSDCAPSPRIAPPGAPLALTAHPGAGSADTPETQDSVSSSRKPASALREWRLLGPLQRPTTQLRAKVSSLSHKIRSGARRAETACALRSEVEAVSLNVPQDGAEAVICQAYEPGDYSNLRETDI
T1 sequence (P43140 whole entry): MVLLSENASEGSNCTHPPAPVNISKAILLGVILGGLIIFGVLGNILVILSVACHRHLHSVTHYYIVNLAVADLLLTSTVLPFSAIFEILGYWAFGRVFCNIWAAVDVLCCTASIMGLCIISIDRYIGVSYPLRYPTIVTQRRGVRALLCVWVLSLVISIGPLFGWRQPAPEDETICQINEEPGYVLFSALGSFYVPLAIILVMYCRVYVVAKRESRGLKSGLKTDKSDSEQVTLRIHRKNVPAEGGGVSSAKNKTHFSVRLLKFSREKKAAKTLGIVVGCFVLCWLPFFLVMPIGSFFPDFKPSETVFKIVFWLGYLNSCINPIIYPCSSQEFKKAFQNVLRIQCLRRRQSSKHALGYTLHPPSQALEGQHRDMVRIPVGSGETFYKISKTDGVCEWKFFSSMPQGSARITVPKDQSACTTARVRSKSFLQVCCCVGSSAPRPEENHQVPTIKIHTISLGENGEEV
Procedure, shortened: (§1)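 Competition binding against tritiated radioligand. Test drug was run at five concentrations in a single experiment, and IC50 (nM) was derived from displacement.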

Rattus norvegicus [4] = species on record: Rattus norvegicus; experiment: Effective peroral dose for inhibition of conditioned avoidance response in rats; type: functional; conditions: po
Rattus norvegicus [5] = experiment: Effective dose for reversal of trifluoperazine-induced catalepsy in rats; I=Inactive (ED50 mg/Kg); type: functional, organism-based
Rattus norvegicus [6] = species on record: Rattus norvegicus; experiment: Effective dose for ethanol potentiation in rats; type: functional
Mus musculus [7] = species on record: Mus musculus; experiment: Effective dose for inhibition of physostigmine induced lethality in mouse; type: functional
Mus musculus [8] = species on record: Mus musculus; experiment: Effective dose for inhibition of norepinephrine induced lethality in mouse; type: functional
Rattus norvegicus [9] = species on record: Rattus norvegicus; experiment: Effective dose for motor incoordination in rats was determined by rotarod method; type: functional
Rattus norvegicus [10] = species on record: Rattus norvegicus; experiment: Effective dose for inhibition of spontaneous motor activity in rats; type: functional
[11] = biological target: T1, Adrenergic receptor alpha-1; experiment: Inhibition of [3H]WB-4101 binding to rat cortical Alpha-1 adrenergic receptor in vitro; type: protein assay; procedure, shortened: as §1
[12] = biological target: T2, Sigma non-opioid intracellular receptor 1 (Rattus norvegicus, UniProt Q9R0C9); experiment: Displacement of (+)-[3H]-3-PPP from rat cortical sigma site; procedure, shortened: as §1
D(2) dopamine receptor [13] = biological target: T3, D(2) dopamine receptor (Rattus norvegicus, UniProt P61169); experiment: In vitro inhibitory against radioligand [3H]spiperone binding to rat striatal Dopamine receptor D2; procedure, shortened: as §1
D(2) dopamine receptor [14] = biological target: T3, D(2) dopamine receptor; experiment: Inhibitory concentration against radioligand [3H]spiperone binding to rat striatal Dopamine receptor D2
Procedure, shortened: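 [3H]Spiperone displacement at the D2 receptor. Each value comes from a single experiment in which displacement of the tritiated ligand was measured at five concentrations of test drug, and an IC50 in nM was derived from that.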

[15] = biological target: T2, Sigma non-opioid intracellular receptor 1; experiment: Compound was tested in vitro for its ability to displace radioligand (+)-[3H]-3-PPP from rat cortical sigma receptor
[16] = Rattus norvegicus, po, read-out: ED50

T2 sequence (Q9R0C9 whole entry): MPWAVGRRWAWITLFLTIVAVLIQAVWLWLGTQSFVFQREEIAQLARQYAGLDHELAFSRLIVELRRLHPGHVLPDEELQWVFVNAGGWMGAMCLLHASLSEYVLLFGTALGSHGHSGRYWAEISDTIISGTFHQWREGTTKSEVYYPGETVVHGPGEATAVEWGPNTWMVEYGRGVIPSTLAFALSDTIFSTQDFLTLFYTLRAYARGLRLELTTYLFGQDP
T3 sequence (P61169 whole entry): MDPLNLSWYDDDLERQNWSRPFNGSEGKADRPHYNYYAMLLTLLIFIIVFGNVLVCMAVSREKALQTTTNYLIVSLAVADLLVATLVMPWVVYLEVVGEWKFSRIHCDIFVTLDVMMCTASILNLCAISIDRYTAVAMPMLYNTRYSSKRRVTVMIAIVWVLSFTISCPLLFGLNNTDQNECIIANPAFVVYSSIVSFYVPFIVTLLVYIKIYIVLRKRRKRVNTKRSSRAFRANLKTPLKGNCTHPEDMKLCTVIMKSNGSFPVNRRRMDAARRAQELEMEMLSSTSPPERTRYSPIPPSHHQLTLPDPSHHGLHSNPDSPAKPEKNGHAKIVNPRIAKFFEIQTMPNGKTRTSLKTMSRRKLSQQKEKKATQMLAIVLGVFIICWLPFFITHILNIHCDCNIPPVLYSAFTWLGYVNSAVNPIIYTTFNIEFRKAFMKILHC

Row | SMILES | ED50 (Rattus norvegicus [4]) [mg/kg] | ED50 (Rattus norvegicus [1]; [16]) [mg/kg] | ED50 (Rattus norvegicus [2]; [16]) [mg/kg] | IC50 [11] [nM] | IC50 [12] [nM] | IC50 (D(2) dopamine receptor [13]) [nM] | other results
1 | O[C@@H](CCCN1CCN(c2ncc(F)cn2)CC1)c1ccc(F)cc1 [BMY-14802] |  |  |  |  |  |  | ED50 (Rattus norvegicus [1]): 38.1 mg/kg; ED50 (Rattus norvegicus [2]): 25.4 mg/kg; IC50 [3]: 570 nM
2 | O=C(CCCN1CCC(O)(c2ccc(Cl)cc2)CC1)c1ccc(F)cc1 [HALOPERIDOL] | 2.8 | 0.58 | 0.5 |  |  |  | Activity (Rattus norvegicus [5]): inactive; ED50 (Rattus norvegicus [6]): 0.28 mg/kg; ED50 (Mus musculus [7]): > 80 mg/kg; ED50 (Mus musculus [8]): 26 mg/kg; ED50 (Rattus norvegicus [9]): 5.2 mg/kg; ED50 (Rattus norvegicus [10]): 0.73 mg/kg
3 | OC(CCCN1CCN(c2ncc(Cl)cn2)CC1)c1ccc(F)cc1 (stereo not given) | 87.1 | 148 | > 100 | 1420 | 22 | 5660 | 
4 | O/N=C(\CCCN1CCN(c2ncc(F)cn2)CC1)c1ccc(F)cc1 | > 100 |  |  | 22 | 81 |  | 
5 | N#CC(CCCN1CCN(c2ncc(F)cn2)CC1)c1ccc(F)cc1 (stereo not given) | 19.8 | > 100 | > 100 | 266 | 190 | 1880 | 
6 | OC(CCCN1CCN(c2ncc(Br)cn2)CC1)c1ccc(F)cc1 (stereo not given) | 50 | 108 | > 65 | 1500 | 26 | > 1000 | 
7 | CCC(O)(CCCN1CCN(c2ncc(F)cn2)CC1)c1ccc(F)cc1 (stereo not given) | 48.5 | > 100 | > 50 | > 1000 | 370 | 3750 | 
8 | Oc1nc(N2CCN(CCCC(O)c3ccc(F)cc3)CC2)ncc1F (stereo not given) | > 100 |  | > 100 | > 1000 | > 1000 | > 1000 | 
9 | CCC(O)(CCCN1CCN(c2ncccn2)CC1)c1ccc(F)cc1 (stereo not given) | > 100 |  | > 100 | 230 |  | 415 | 
10 | OC(CCN1CCN(c2ncc(F)cn2)CC1)c1ccc(F)cc1 (stereo not given) | > 100 |  | > 100 | 814 | 160 | > 1000 | 
11 | O[C@H](CCCN1CCN(c2ncc(F)cn2)CC1)c1ccc(F)cc1 |  | 11.4 | 44 |  |  |  | IC50 (D(2) dopamine receptor [14]): > 1000 nM; IC50 [3]: 610 nM
12 | Fc1ccc(/C=C(\CCN2CCN(c3ncc(F)cn3)CC2)c2ccc(F)cc2)cc1 | > 100 |  |  | 756 | > 1000 | 8800 | 
13 | CN1CCN(C2=Nc3cc(Cl)ccc3Nc3ccccc32)CC1 [CLOZAPINE] |  | > 200 |  |  |  |  | Activity (Rattus norvegicus [5]): inactive; ED50 (Mus musculus [7]): 5.4 mg/kg; ED50 (Mus musculus [8]): 3.5 mg/kg; ED50 (Rattus norvegicus [9]): 7.9 mg/kg; IC50 [15]: > 1000 nM
14 | COc1nc(N2CCN(CCCC(O)c3ccc(F)cc3)CC2)ncc1F (stereo not given) | 40.8 | 79.2 | 54 | 180 | 24 | 3940 | 
15 | OC(CCCN1CCN(c2ncc(F)cn2)CC1)(c1ccc(F)cc1)c1ccc(F)cc1 | > 100 |  |  | 1140 |  |  | 
